The text below walks through data of ChEMBL document CHEMBL1145287, “Docking and 3-D QSAR studies on indolyl aryl sulfones. Binding mode exploration at the HIV-1 reverse transcriptase non-nucleoside binding site and design of highly active N-(2-hydroxyethyl)carboxamide and N-(2-hydroxyethyl)carbohydrazide derivatives” (J Med Chem, 2005).

Common to all, as to conditions: Homo sapiens
The test system of assay [1] is MT4. Description: Concentration required to achieve 50% protection of infected MT-4 cells from Y181C-HIV-1 strain. It is filed as functional, cell-based. Summed up: (§1)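 MT-4 cells (1 × 10⁴/well, RPMI 1640 + 10% FCS) exposed to serial compound dilutions (200 mM DMSO stock diluted in medium), infected with enough virus to give full cytopathicity by day 4; wt IIIB from H9/IIIB supernatant, Y181C and K103N–Y181C from NNRTI-selected passages.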

In assay [2] the test system is MT4. Description: Compound concentration required to achieve 50% protection of infected MT-4 cells from K103N-Y181C strain was determined by the MTT method. The class given is functional, cell-based. An outline of the steps: as §1
In assay [3] the test system is C8166. Nature of the assay: Compound concentration required to reduce the amount of p24 by 90% in wtIIIBinfected C8166 cells. The class given is functional. An outline of the steps: (§2)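 Acute infection of C8166 cells (1 × 10⁴/well, RPMI 1640 with 10% FCS, 37 °C, 5% CO₂) by HIV-1 IIIB from persistently infected H9/IIIB supernatant, with a virus inoculum sized to cause complete cytopathicity at day 4, in the presence of serially diluted compound (DMSO stock diluted in medium). p24 antigen was measured by immunoenzymatic kit. Concentration giving 90% reduction of p24 reported.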

Assay [4] relates to C8166. Description: Compound concentration required to reduce the amount of p24 by 90% in C8166 cells infected with an efavirenz-resistant strain EFVR carrying mutations K103R, V179D, and P225H. The class given is functional. Summed up:
(§3)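 C8166 cells (1 × 10⁴/well) with serial compound dilutions (200 mM DMSO stock diluted in medium), infected with K103R/V179D/P225H virus selected from IIIB by passage in C8166 cells with efavirenz up to 2 μM (stock 3.0 × 10⁵ CCID₅₀/mL); 37 °C incubation; p24 measured by immunoenzymatic kit; value = concentration giving 90% p24 reduction.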

Assay [5] has as its system MT4. Description: Concentration required to achieve 50% protection of infected MT-4 cells from K103N-Y181C. The class given is functional, cell-based. An outline of the steps:
as §1

Assay [6] deals with MT4. Nature of the assay: Compound concentration required to achieve 50% protection of infected MT-4 cells from Y181C strain was determined by the MTT method. It is filed as functional, cell-based. An outline of the steps:
as §1
(In general: Tetrazolium dyes change colour on reduction, which living cells bring about.)

The subject of assay [7] is C8166. Nature of the assay: Concentration required to reduce the amount of p24 by 90% in wtIIIB-HIV-1-infected C8166 cells. It is filed as functional. Summed up: as §2
Assay [8] concerns C8166. Nature of the assay: Concentration required to reduce the amount of p24 by 90% in C8166 cells infected with an efavirenz-resistant strain EFVR. It is filed as functional. Summed up: as §3
Assay [9] relates to MT4. Description: (§4) Concentration required for 50% protection of infected MT-4 cells from wtIIIB-HIV-1-induced cytopathogenicity was determined by the MTT method. It is filed as functional, cell-based. An outline of the steps:
(§5)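 MT-4 cells (1 × 10⁴/well, RPMI 1640 with 10% FCS, 37 °C, 5% CO₂) were infected with HIV-1 IIIB (H9/IIIB supernatant) at an inoculum causing complete cytopathicity by day 4, across graded compound concentrations. Viability was read by MTT, with cytotoxicity run in parallel on mock-infected cells. Concentration giving 50% protection reported as the mean of three experiments.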
On the technique in general: Cytopathic effects are the visible damage that an infection or toxin causes in cultured cells.

The test system of assay [10] is MT4. The assay is described as §4. The class given is functional, cell-based. An outline of the steps:
as §1
This is another data set of the same source.

Assay [11] concerns MT4. Nature of the assay: Protection of infected MT-4 cells from wtIIIB-HIV-1-induced cytopathogenicity. The class given is functional, cell-based. An outline of the steps:
as §5

Molecules are shown by their SMILES.

For orientation: EC50 means the concentration that produces a half-maximal response. Read a high EC50 as weaker potency. What is called EC90 is the concentration needed for an effect of 90%. A low value points to greater potency.

`Cc1ccnc2c1NC(=O)c1cccnc1N2C1CC1` [NEVIRAPINE]: the EC50 in the assay with MT4 [1], with MT4 [2], in the assay on MT4 [5] and in the assay on MT4 [6] was over 30000 nM each time. The EC90 was 120 nM in the assay on C8166 [3], over 30000 nM in the assay with C8166 [4], 120 nM in the assay with C8166 [7] and over 30000 nM in the assay on C8166 [8].

As for `O=C1Nc2ccc(Cl)cc2[C@@](C#CC2CC2)(C(F)(F)F)O1` [EFAVIRENZ], the EC50 in the assay with MT4 [2] and with MT4 [5] was 150 nM in each case. For the same molecule, the EC90 in the assay on C8166 [3] came out at 8 nM; in the assay with C8166 [4] it was 1800 nM; with C8166 [7], 8 nM; in the assay with C8166 [8], 1800 nM.

Turning to `Cc1cc(C)cc(S(=O)(=O)c2c(C(=O)NCCO)[nH]c3ccc(Cl)cc23)c1`, the EC50 in the assay on MT4 [1] was 10 nM; in the assay on MT4 [2] it was 500 nM; in the assay with MT4 [9], 1 nM; in the assay with MT4 [5] it was 500 nM; in the assay on MT4 [10] it was 1 nM; in the assay with MT4 [6] it was 10 nM. Besides, in the assay with MT4 [11], the EC50 was 1 nM. Further, the EC90 in the assay on C8166 [3] came to 5 nM; in the assay on C8166 [4], 100 nM; in the assay with C8166 [7] it was 5 nM; with C8166 [8], 100 nM.

In the case of `Cc1cc(C)cc(S(=O)(=O)c2c(C(=O)NNCCO)[nH]c3ccc(Cl)cc23)c1`, the half-maximal effective concentration (EC50) with MT4 [1] was 30 nM; with MT4 [2], 10000 nM; in the assay with MT4 [9], 1 nM; with MT4 [5] it was 10000 nM; with MT4 [10], 1 nM; with MT4 [6], 30 nM. It took 1 nM to reach a half-maximal effect in the assay with MT4 [11] (EC50). For the same molecule, the EC90 in the assay with C8166 [3] was found to be 6 nM; with C8166 [4], 200 nM; in the assay with C8166 [7], 6 nM; in the assay with C8166 [8], 200 nM.
